Test results: ChEMBL document CHEMBL1127698, “Matrix metalloproteinase inhibitors containing a (carboxyalkyl)amino zinc ligand: modification of the P1 and P2' residues” (J Med Chem, 1994)
Blank lines part the entries; values can stand above or below the compound they belong to.

Columns and labels:
Stromelysin-1 = Stromelysin-1 (Homo sapiens, UniProt P08254); experiment: Activity against human stromelysin (MMP-3).
Procedure, shortened: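 Fluorogenic stromelysin assay: human enzyme 10 nM in pH 7.6 Tris buffer (200 mM NaCl, 5 mM CaCl2, 20 μM ZnSO4, 0.05% Brij 35). Inhibitors ran from 10 000 to 0.057 nM in 3-fold steps. Ki came from % inhibition vs log[inhibitor], with substrate far below Km.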

[1] = target: Matrix metalloproteinase-9 (Homo sapiens, UniProt P14780); experiment: Activity against human gelatinase (MMP-9).
Matrix metalloproteinase-9, sequence (P14780 whole entry): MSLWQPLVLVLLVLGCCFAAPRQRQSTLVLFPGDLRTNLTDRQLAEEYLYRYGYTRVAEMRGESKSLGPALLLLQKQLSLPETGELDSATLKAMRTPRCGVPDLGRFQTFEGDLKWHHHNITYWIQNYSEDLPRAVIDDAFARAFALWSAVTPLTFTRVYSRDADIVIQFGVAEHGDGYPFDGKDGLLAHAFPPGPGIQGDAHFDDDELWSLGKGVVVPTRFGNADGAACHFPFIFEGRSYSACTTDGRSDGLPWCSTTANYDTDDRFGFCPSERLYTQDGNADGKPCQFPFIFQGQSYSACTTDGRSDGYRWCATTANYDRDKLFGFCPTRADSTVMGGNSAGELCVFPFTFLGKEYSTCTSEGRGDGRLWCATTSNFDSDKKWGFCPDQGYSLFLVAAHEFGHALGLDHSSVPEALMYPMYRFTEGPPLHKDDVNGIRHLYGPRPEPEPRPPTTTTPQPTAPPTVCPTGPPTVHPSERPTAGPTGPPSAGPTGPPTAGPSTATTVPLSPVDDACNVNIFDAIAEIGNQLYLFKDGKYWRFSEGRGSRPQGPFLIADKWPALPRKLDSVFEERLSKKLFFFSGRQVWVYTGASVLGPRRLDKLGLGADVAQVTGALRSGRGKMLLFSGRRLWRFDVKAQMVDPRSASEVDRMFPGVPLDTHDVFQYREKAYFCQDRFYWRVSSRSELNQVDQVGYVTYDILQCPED
Procedure, shortened: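 Human gelatinase at 1 nM in pH 7.6 Tris buffer (200 mM NaCl, 5 mM CaCl2, 20 μM ZnSO4, 0.05% Brij 35), with inhibitors at 3-fold dilutions from 10 000 to 0.057 nM. Ki came from % inhibition vs log concentration, with substrate far below Km.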

Interstitial collagenase = target: T1, Interstitial collagenase (Homo sapiens, UniProt P03956); experiment: Activity against human collagenase (MMP-1).
T1 sequence (P03956 whole entry): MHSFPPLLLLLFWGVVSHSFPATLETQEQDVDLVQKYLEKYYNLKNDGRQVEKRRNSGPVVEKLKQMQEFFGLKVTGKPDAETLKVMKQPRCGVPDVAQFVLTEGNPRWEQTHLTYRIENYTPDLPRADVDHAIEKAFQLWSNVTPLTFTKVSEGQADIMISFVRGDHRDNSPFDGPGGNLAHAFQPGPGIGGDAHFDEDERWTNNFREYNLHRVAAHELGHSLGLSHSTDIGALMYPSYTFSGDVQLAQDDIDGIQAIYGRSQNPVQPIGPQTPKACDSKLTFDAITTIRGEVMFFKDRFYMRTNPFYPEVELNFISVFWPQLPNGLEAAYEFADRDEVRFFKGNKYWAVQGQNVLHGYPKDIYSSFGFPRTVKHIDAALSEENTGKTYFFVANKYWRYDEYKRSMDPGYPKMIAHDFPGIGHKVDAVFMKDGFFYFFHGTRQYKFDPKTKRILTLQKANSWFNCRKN

[2] = Half-life period for the activity is tested at pH 6.8; type: ADME
Procedure, shortened: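 Inhibitor at 20 μM in 20 mM sodium phosphate, pH 6.8, held at 30 °C. Aliquots were injected every 3 h over 24 h onto C18 reverse-phase HPLC with a 5–60% acetonitrile gradient containing 0.1% TFA.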

Stromelysin-1, sequence (P08254 whole entry): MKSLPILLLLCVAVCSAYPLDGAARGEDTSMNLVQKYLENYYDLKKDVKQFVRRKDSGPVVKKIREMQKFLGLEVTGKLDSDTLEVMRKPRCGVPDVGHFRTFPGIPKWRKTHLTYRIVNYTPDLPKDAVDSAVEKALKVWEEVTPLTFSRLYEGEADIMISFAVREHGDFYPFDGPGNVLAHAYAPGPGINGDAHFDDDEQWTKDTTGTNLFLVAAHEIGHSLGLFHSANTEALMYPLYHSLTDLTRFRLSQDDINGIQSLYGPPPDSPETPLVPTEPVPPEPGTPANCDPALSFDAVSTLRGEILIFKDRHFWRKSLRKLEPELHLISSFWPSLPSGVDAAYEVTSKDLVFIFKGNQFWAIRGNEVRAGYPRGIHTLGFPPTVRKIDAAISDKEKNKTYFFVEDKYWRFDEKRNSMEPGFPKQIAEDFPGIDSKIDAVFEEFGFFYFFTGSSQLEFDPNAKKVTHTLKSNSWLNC

Structure (SMILES): CNC(=O)[C@H](Cc1ccccc1)NC(=O)[C@H](CC(C)C)N[C@H](CCNC(=O)c1ccc2ccccc2c1)C(=O)O
- IC50 (Stromelysin-1): 2340 nM
- IC50 [1]: 49 nM
- half-life [2]: > 100 h
- IC50 (Interstitial collagenase): 488 nM

Structure (SMILES): CC(C)C[C@H](N[C@H](CCN1C(=O)c2cc3ccccc3cc2C1=O)C(=O)O)C(=O)NCc1cccnc1
- IC50 (Stromelysin-1): 309 nM
- IC50 [1]: 36 nM
- IC50 (Interstitial collagenase): 139 nM

Structure (SMILES): CNC(=O)[C@H](Cc1ccccc1)NC(=O)[C@H](CC(C)C)N[C@H](CCN1C(=O)c2ccccc2C1=O)C(=O)O
- IC50 (Stromelysin-1): 5970 nM
- IC50 [1]: 59 nM
- half-life [2]: 10 h
- IC50 (Interstitial collagenase): 81 nM

Structure (SMILES): CNC(=O)[C@H](CC(C)C)N[C@H](CCN1C(=O)c2cc3ccccc3cc2C1=O)C(=O)O
- IC50 (Stromelysin-1): > 10000 nM
- IC50 [1]: 706 nM
- IC50 (Interstitial collagenase): 490 nM

Structure (SMILES): CNC(=O)[C@H](Cc1ccccc1)NC(=O)[C@H](CC(C)C)N[C@H](CCN1C(=O)c2cc3ccc(OC)cc3cc2C1=O)C(=O)O
- IC50 (Interstitial collagenase): 36 nM

Structure (SMILES): CNC(=O)[C@H](C)NC(=O)[C@H](CC(C)C)N[C@H](CCN1C(=O)c2cc3ccccc3cc2C1=O)C(=O)O
- IC50 (Stromelysin-1): 5630 nM
- IC50 [1]: 69 nM
- IC50 (Interstitial collagenase): 86 nM

Structure (SMILES): CC(C)C[C@H](N[C@H](CCN1C(=O)c2cc3ccccc3cc2C1=O)C(=O)O)C(=O)NCc1nnn(C)n1
- IC50 (Stromelysin-1): 2980 nM
- IC50 [1]: 30 nM
- IC50 (Interstitial collagenase): 270 nM

Structure (SMILES): CC(C)C[C@H](N[C@H](CCN1C(=O)c2cc3ccccc3cc2C1=O)C(=O)O)C(=O)N(C)C
- IC50 (Stromelysin-1): > 10000 nM
- IC50 [1]: 82 nM
- IC50 (Interstitial collagenase): 86 nM

Structure (SMILES): CNC(=O)[C@H](Cc1ccccc1)NC(=O)[C@H](CC(C)C)N[C@H](CCNC(=O)OCc1ccccc1)C(=O)O
- IC50 (Stromelysin-1): 3570 nM
- IC50 [1]: 580 nM

Structure (SMILES): CC(C)C[C@H](N[C@H](CCN1C(=O)c2cc3ccccc3cc2C1=O)C(=O)O)C(=O)Nc1ccccc1
- IC50 (Stromelysin-1): 12500 nM
- IC50 [1]: 101 nM

Structure (SMILES): CC(C)C[C@@H](N[C@H](CCN1C(=O)c2cc3ccccc3cc2C1=O)C(=O)O)C(=O)NC(C)c1ccccc1 (stereo not given in full)
- IC50 (Stromelysin-1): 4700 nM
- IC50 [1]: 76 nM
- IC50 (Interstitial collagenase): 74 nM

Structure (SMILES): CC(C)C[C@H](N[C@H](CCN1C(=O)c2cc3ccccc3cc2C1=O)C(=O)O)C(=O)NCc1ccccc1
- IC50 (Stromelysin-1): 1520 nM
- IC50 [1]: 32 nM
- IC50 (Interstitial collagenase): 87 nM

Structure (SMILES): CC(C)C[C@H](N[C@H](CCN1C(=O)c2cc3ccccc3cc2C1=O)C(=O)O)C(=O)NCc1ccc(C(=O)O)cc1
- IC50 (Stromelysin-1): 178 nM
- IC50 [1]: 74 nM
- IC50 (Interstitial collagenase): 56 nM

Structure (SMILES): CC(C)C[C@H](N[C@H](CCN1C(=O)c2cc3ccccc3cc2C1=O)C(=O)O)C(=O)N1CCc2ccccc2C1
- IC50 (Stromelysin-1): 2190 nM
- IC50 [1]: 88 nM
- IC50 (Interstitial collagenase): 84 nM

Structure (SMILES): CNC(=O)[C@H](Cc1ccccc1)NC(=O)[C@H](CC(C)C)N[C@H](CCN1Cc2cc3ccccc3cc2C1=O)C(=O)O
- IC50 (Stromelysin-1): 7880 nM
- IC50 [1]: 63 nM
- half-life [2]: > 100 h
- IC50 (Interstitial collagenase): 211 nM

Structure (SMILES): CC(C)C[C@H](N[C@H](CCN1C(=O)c2cc3ccccc3cc2C1=O)C(=O)O)C(=O)N1CCN(C)CC1
- IC50 (Stromelysin-1): 1890 nM
- IC50 [1]: 70 nM
- IC50 (Interstitial collagenase): 54 nM

Structure (SMILES): CC(C)C[C@H](N[C@H](CCN1C(=O)c2cc3ccccc3cc2C1=O)C(=O)O)C(=O)NCCc1ccccc1
- IC50 (Stromelysin-1): > 10000 nM
- IC50 [1]: 35 nM
- IC50 (Interstitial collagenase): 160 nM

Structure (SMILES): CNC(=O)CNC(=O)[C@H](CC(C)C)N[C@H](CCN1C(=O)c2cc3ccccc3cc2C1=O)C(=O)O
- IC50 (Stromelysin-1): > 10000 nM
- IC50 [1]: 124 nM
- IC50 (Interstitial collagenase): 370 nM

Structure (SMILES): CC(C)C[C@H](N[C@H](CCN1C(=O)c2cc3ccccc3cc2C1=O)C(=O)O)C(=O)N(C)Cc1ccccc1
- IC50 (Stromelysin-1): 1160 nM
- IC50 [1]: 57 nM
- IC50 (Interstitial collagenase): 37 nM

Structure (SMILES): CC(C)C[C@H](N[C@H](CCN1C(=O)c2cc3ccccc3cc2C1=O)C(=O)O)C(=O)N1CCCC1c1cccnc1 (stereo in doubt; 76)
- IC50 (Stromelysin-1): 4080 nM
- IC50 [1]: 70 nM
- IC50 (Interstitial collagenase): 164 nM

Structure (SMILES): CC(C)C[C@H](N[C@H](CCN1C(=O)c2cc3ccccc3cc2C1=O)C(=O)O)C(=O)NC1CCCc2ccccc21 (stereo not given in full)
- IC50 (Stromelysin-1): 2470 nM
- IC50 [1]: 75 nM
- IC50 (Interstitial collagenase): 108 nM

The next lines start with the values.

- IC50 (Stromelysin-1): 1480 nM
- IC50 [1]: 15 nM
- IC50 (Interstitial collagenase): 41 nM
Structure (SMILES): CC(C)C[C@H](N[C@H](CCN1C(=O)c2cc3ccccc3cc2C1=O)C(=O)O)C(=O)NCc1cccc(F)c1

- IC50 (Stromelysin-1): 1400 nM
- IC50 [1]: 15 nM
- half-life [2]: 7.2 h
- IC50 (Interstitial collagenase): 36 nM
Structure (SMILES): CNC(=O)[C@H](Cc1ccccc1)NC(=O)[C@H](CC(C)C)N[C@H](CCN1C(=O)c2cc3cccc(OC)c3cc2C1=O)C(=O)O

- IC50 (Stromelysin-1): 1300 nM
- IC50 [1]: 11 nM
- half-life [2]: 27 h
- IC50 (Interstitial collagenase): 49 nM
Structure (SMILES): CNC(=O)[C@H](CC(C)C)NC(=O)[C@H](CC(C)C)N[C@H](CCN1C(=O)c2cc3ccccc3cc2C1=O)C(=O)O

- IC50 (Stromelysin-1): 295 nM
- IC50 [1]: 6.7 nM
- IC50 (Interstitial collagenase): 70 nM
Structure (SMILES): CC(C)C[C@H](N[C@H](CCN1C(=O)c2cc3ccccc3cc2C1=O)C(=O)O)C(=O)NCc1ccc(S(N)(=O)=O)cc1

- IC50 (Stromelysin-1): 427 nM
- IC50 [1]: 2.1 nM
- half-life [2]: 10.9 h
- IC50 (Interstitial collagenase): 15 nM
Structure (SMILES): CCCOc1ccc2c(c1)C(=O)N(CC[C@@H](N[C@@H](CC(C)C)C(=O)N[C@@H](Cc1ccccc1)C(=O)NC)C(=O)O)C2=O

- IC50 (Stromelysin-1): 481 nM
- IC50 [1]: 27 nM
- IC50 (Interstitial collagenase): 152 nM
Structure (SMILES): CNC(=O)[C@H](CCCN=C(N)N)NC(=O)[C@H](CC(C)C)N[C@H](CCN1C(=O)c2cc3ccccc3cc2C1=O)C(=O)O

- IC50 (Stromelysin-1): 518 nM
- IC50 [1]: 7.5 nM
- half-life [2]: 1.7 h
- IC50 (Interstitial collagenase): 22 nM
Structure (SMILES): CNC(=O)[C@H](Cc1ccccc1)NC(=O)[C@H](CC(C)C)N[C@H](CCN1C(=O)c2cc3ccccc3nc2C1=O)C(=O)O

- IC50 (Stromelysin-1): 2170 nM
- IC50 [1]: 4.8 nM
- half-life [2]: 1.7 h
- IC50 (Interstitial collagenase): 38 nM
Structure (SMILES): CNC(=O)[C@H](Cc1ccccc1)NC(=O)[C@H](CC(C)C)N[C@H](CCn1c(=O)c2cc3c(=O)[nH]c(=O)c3cc2c1=O)C(=O)O

- IC50 (Stromelysin-1): 121 nM
- IC50 [1]: 13 nM
- half-life [2]: 37 h
- IC50 (Interstitial collagenase): 44 nM
Structure (SMILES): CC(C)C[C@H](NC(=O)[C@H](CC(C)C)N[C@H](CCN1C(=O)c2cc3ccccc3cc2C1=O)C(=O)O)C(=O)NCCN1CCOCC1

- IC50 (Stromelysin-1): 72 nM
- IC50 [1]: 3.8 nM
- IC50 (Interstitial collagenase): 29 nM
Structure (SMILES): CNC(=O)[C@H](Cc1ccc(O)cc1)NC(=O)[C@H](CC(C)C)N[C@H](CCN1C(=O)c2cc3ccccc3cc2C1=O)C(=O)O

- IC50 (Stromelysin-1): 341 nM
- IC50 [1]: 28 nM
- IC50 (Interstitial collagenase): 190 nM
Structure (SMILES): CNC(=O)[C@H](Cc1ccccc1)NC(=O)[C@H](CC(C)C)N[C@H](CCN1C(=O)c2cccc3c(Br)ccc(c23)C1=O)C(=O)O

- IC50 (Stromelysin-1): 960 nM
- IC50 [1]: 18 nM
- IC50 (Interstitial collagenase): 44 nM
Structure (SMILES): CC(C)C[C@H](N[C@H](CCN1C(=O)c2cc3ccccc3cc2C1=O)C(=O)O)C(=O)N1CCCC1c1cccnc1 (stereo in doubt; 75)

- IC50 (Stromelysin-1): 631 nM
- IC50 [1]: 14 nM
- IC50 (Interstitial collagenase): 19 nM
Structure (SMILES): CNC(=O)C(NC(=O)[C@H](CC(C)C)N[C@H](CCN1C(=O)c2cc3ccccc3cc2C1=O)C(=O)O)c1ccccc1 (stereo not given in full)

- IC50 (Stromelysin-1): 216 nM
- IC50 [1]: 4.5 nM
- half-life [2]: 7.8 h
- IC50 (Interstitial collagenase): 19 nM
Structure (SMILES): CNC(=O)[C@H](Cc1ccccc1)NC(=O)[C@H](CC(C)C)N[C@H](CCN1C(=O)c2ccc(-c3ccccc3)cc2C1=O)C(=O)O

- IC50 (Stromelysin-1): 91 nM
- IC50 [1]: 5 nM
- half-life [2]: 29 h
- IC50 (Interstitial collagenase): 20 nM
Structure (SMILES): CNC(=O)[C@H](Cc1ccccc1)NC(=O)[C@H](CC(C)C)N[C@H](CCN1C(=O)c2cc3ccccc3cc2C1=O)C(=O)O

- IC50 (Stromelysin-1): 1370 nM
- IC50 [1]: 7.4 nM
- half-life [2]: 87 h
- IC50 (Interstitial collagenase): 54 nM
Structure (SMILES): CNC(=O)[C@H](Cc1ccccc1)NC(=O)[C@H](CC(C)C)N[C@H](CCN1C(=O)c2cc3ccccc3c(OC)c2C1=O)C(=O)O

- IC50 (Stromelysin-1): 965 nM
- IC50 [1]: 12 nM
- IC50 (Interstitial collagenase): 51 nM
Structure (SMILES): CC(C)C[C@H](N[C@H](CCN1C(=O)c2cc3ccccc3cc2C1=O)C(=O)O)C(=O)NC(C)c1ccccc1 (stereo not given in full)

- IC50 [1]: 5 nM
- half-life [2]: 15.5 h
- IC50 (Interstitial collagenase): 12 nM
Structure (SMILES): CNC(=O)[C@H](Cc1ccccc1)NC(=O)[C@H](CC(C)C)N[C@H](CCN1C(=O)c2cc3c(cc2C1=O)OCO3)C(=O)O
